In PMC7564034 (Acta Pharmaceutica Sinica. B, 2019):
Like-named read-outs stand apart in the source and are kept apart here.

Key:
[1] = assay type: in vivo, Balb/c nude mice harboring LoVo xenografts; details: for Cmax / Tmax: Balb/c nude, mouse, plasma, ip; for AUC0–∞ in plasma relative to those of Re, Rg1, Rg3 and Ro: after single or multiple SMI administration
Procedure, shortened: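 Male LoVo-xenograft nude mice (6 weeks old) received 10 mL/kg i.p., either once or daily for 8 days. Blood (~0.1 mL) was drawn from the oculi chorioideae vein into heparin tubes between 5 min and 96 h after the last dose, 5 mice per time point. Plasma was spun at 8000 rpm for 5 min and extracted with methanol. AUC0–∞ and the multiple/single ratio were derived.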

[2] = assay type: in vivo, Balb/c nude mice harboring LoVo xenografts; details: for AUC0–∞ ratio Multiple/Single in tumors: 8-day vs single SMI 10 mL/kg/day i.p.
VEGF = assay: ELISA of VEGF secretion in tumors; assay type: in vivo, Balb/c mice harboring LoVo xenografts; details: 15 days i.p.; SMI, Rd-H 5 mg/kg, Rb1, Rg1; vs vehicle
Procedure, shortened: (§1)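 Mice received test compound i.p. for 15 days. Tumors were harvested 20 min after the final dose and homogenized in RIPA buffer. VEGF and FGF were quantified by ELISA kit and normalized to protein content measured by BCA assay. Compared with vehicle.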

FGF = assay: ELISA of FGF secretion in tumors; assay type: in vivo, Balb/c mice harboring LoVo xenografts; details: 15 days i.p.; SMI, Rd-H 5 mg/kg, Rb1, Rg1; vs vehicle
Procedure, shortened: as §1

[3] = Constituent ratio of ginsenosides in SMI, plasma, tumor and endothelial cells; assay type: in vivo, Balb/c nude mice harboring LoVo xenografts; details: 20 min after 15-day SMI treatment
Procedure, shortened: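 Tissues were sampled 20 min after the last dose of a 15-day i.p. course. Tumors were digested 1 h in DMEM with collagenase I (2 mg/mL) and DNase I (0.1 mg/mL), then strained through 40 μm mesh. CD31+ cells were enriched with PE anti-mouse CD31 and anti-PE magnetic particles, with purity checked by CD45/viability flow cytometry; n = 3. Each ratio = concentration of the constituent / summed eight ginsenosides.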

[4] = assay type: in vivo, mice harboring xenograft tumors; details: after intraperitoneal injection of Rb1, Rc, or Rd; data not shown
[5] = after eight days of SMI 10 mL/kg/day i.p.
[6] = single dose of SMI 10 mL/kg i.p.

Structure (SMILES): CC1(C)CC[C@]2(C(=O)O[C@@H]3O[C@H](CO)[C@@H](O)[C@H](O)[C@H]3O)CC[C@]3(C)C(=CC[C@@H]4[C@@]5(C)CC[C@H](O[C@@H]6O[C@H](C(=O)O)[C@@H](O)[C@H](O)[C@H]6O[C@@H]6O[C@H](CO)[C@@H](O)[C@H](O)[C@H]6O)C(C)(C)[C@@H]5CC[C@]43C)[C@@H]2C1 [Ro, ginsenoside Ro]
- Cmax in plasma [1, 5]: 3700 ng/mL
- Time of maximum concentration in plasma [1, 5]: 20 min
- Cmax in plasma [1, 6]: 3900 ng/mL
- Time of maximum concentration in plasma [1, 6]: 60 min
- AUC0–∞ ratio Multiple/Single in tumors [2]: 0.92

Structure (SMILES): CC(C)=CCC[C@](C)(O[C@@H]1O[C@H](CO)[C@@H](O)[C@H](O)[C@H]1O)[C@H]1CC[C@]2(C)[C@@H]1[C@H](O)C[C@@H]1[C@@]3(C)CC[C@H](O)C(C)(C)[C@@H]3[C@@H](O[C@@H]3O[C@H](CO)[C@@H](O)[C@H](O)[C@H]3O)C[C@]12C [Rg1]
- Cmax ([1]; 10 mL/kg): 2000 ng/mL
- Tmax ([1]; 10 mL/kg): 0.167 h
- Cmax ([1]; 10 mL/kg/day): 2100 ng/mL
- Tmax ([1]; 10 mL/kg/day): 0.167 h
- Reduction of the secretion of VEGF in tumors (VEGF): 1%
- Suppression of the secretion of FGF in tumors (FGF): 97%

Structure (SMILES): CC(C)=CCC[C@](C)(O[C@@H]1O[C@H](CO[C@@H]2O[C@H](CO)[C@@H](O)[C@H](O)[C@H]2O)[C@@H](O)[C@H](O)[C@H]1O)[C@H]1CC[C@]2(C)[C@@H]1[C@H](O)C[C@@H]1[C@@]3(C)CC[C@H](O[C@@H]4O[C@H](CO)[C@@H](O)[C@H](O)[C@H]4O[C@@H]4O[C@H](CO)[C@@H](O)[C@H](O)[C@H]4O)C(C)(C)[C@@H]3CC[C@]12C [Rb1, ginsenoside Rb1]
- Cmax ([1]; 10 mL/kg): 20600 ng/mL
- Tmax ([1]; 10 mL/kg): 1 h
- Cmax ([1]; 10 mL/kg/day): 49400 ng/mL
- Tmax ([1]; 10 mL/kg/day): 2 h
- AUC0–∞ in plasma relative to those of Re, Rg1, Rg3 and Ro [1]: more than 20 times
- AUC0–∞ ratio Multiple/Single in tumors [2]: 1.64
- Constituent ratio in TECs [3]: 14.9%
- Constituent ratio in plasma [3]: 34.5%
- Constituent ratio in tumor tissues [3]: 21.9%
- Reduction of the secretion of VEGF in tumors (VEGF): 15%
- Suppression of the secretion of FGF in tumors (FGF): 99%

Structure (SMILES): CC(C)=CCC[C@](C)(O)[C@H]1CC[C@]2(C)[C@@H]1[C@H](O)C[C@@H]1[C@@]3(C)CC[C@H](O[C@@H]4O[C@H](CO)[C@@H](O)[C@H](O)[C@H]4O[C@@H]4O[C@H](CO)[C@@H](O)[C@H](O)[C@H]4O)C(C)(C)[C@@H]3CC[C@]12C [Rg3]
- Cmax in plasma [1, 5]: 300 ng/mL
- Time of maximum concentration in plasma [1, 5]: 20 min
- Cmax in plasma [1, 6]: 100 ng/mL
- Time of maximum concentration in plasma [1, 6]: 60 min
- Detection in tumors over time ([2]; 20 min, 2, 12, 24, 96 h after single or multiple SMI administration): could not be identified at any time
- Detection in plasma or tumor tissues [4]: neither Rg3 nor CK could be detected

Structure (SMILES): CC(C)=CCC[C@](C)(O[C@@H]1O[C@H](CO[C@@H]2O[C@@H](CO)[C@H](O)[C@H]2O)[C@@H](O)[C@H](O)[C@H]1O)[C@H]1CC[C@]2(C)[C@@H]1[C@H](O)C[C@@H]1[C@@]3(C)CC[C@H](O[C@@H]4O[C@H](CO)[C@@H](O)[C@H](O)[C@H]4O[C@@H]4O[C@H](CO)[C@@H](O)[C@H](O)[C@H]4O)C(C)(C)[C@@H]3CC[C@]12C [Rc]
- Cmax ([1]; 10 mL/kg): 7800 ng/mL
- Tmax ([1]; 10 mL/kg): 4 h
- Cmax ([1]; 10 mL/kg/day): 16900 ng/mL
- Tmax ([1]; 10 mL/kg/day): 2 h
- AUC0–∞ in plasma relative to those of Re, Rg1, Rg3 and Ro [1]: more than 20 times
- AUC0–∞ ratio Multiple/Single in tumors [2]: 5.67
